# Test results taken from ChEMBL document CHEMBL2202986, “Guaianolide sesquiterpene lactones, a source to discover agents that selectively inhibit acute myelogenous leukemia stem and progenitor cells” (J Med Chem, 2012).
# Key:
# [1] = tested on: Mus musculus; assay: Toxicity in BALB/c mouse assessed as pathological changes in liver at 1000 mg/kg, po administered as single dose by hematoxylin-eosin staining method; assay type: organism-based; parameters: dose 1000 mg/kg, route oral; settings: in vivo
# Outline: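 BALB/c mice, 16 in total (8 male, 8 female). DMAMCL was given by gavage as an aqueous solution, either 1000 mg/kg once or 500 mg/kg every day for seven doses. Controls were untreated and water-vehicle mice. Mice were killed 1 week after dosing. Heart, liver, spleen, lung and kidney were fixed in 10% neutral-buffered formalin, paraffin-embedded, cut into 3 μm sections, H&E-stained and examined microscopically for gross morphology.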
# [2] = Antitumor activity against mixed-lineage human leukemia cells xenografted in NOD/SCID mouse assessed as inhibition of cancer cell engrafting at 100 mg/kg, po qd administered every other day total of seven doses starting from 8 weeks post grafting measured on day 35; assay type: functional
# [3] = Antitumor activity against human leukemia stem/progenitor cells xenografted in NOD/SCID mouse assessed as survival rate at 100 mg/kg, po qd administered every other day total of seven doses starting from 8 weeks post grafting measured on day 85; assay type: functional
# Outline: (§1)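 NOD/SCID mice were sublethally irradiated (280cGay), then 6−10 h later given primary AML M5 patient cells via tail vein in PBS. From 8 weeks postinoculation, aqueous solution was given orally at 100 mg/kg every other day for seven doses. Survival was followed, Kaplan−Meier, n = 6 per treated group and n = 7 untreated controls. Survivors at day 85 had bone marrow analysed for human CD45⁺CD33⁺ cells.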
# [4] = Antitumor activity against human leukemia stem/progenitor cells xenografted in NOD/SCID mouse assessed as survival time at 100 mg/kg, po qd administered every other day total of seven doses starting from 8 weeks post grafting (reference value: 43 days); assay type: functional; outline: as §1
# [5] = Volume of distribution in mouse at 100 mg/kg, iv; assay type: ADME, organism-based; parameters: dose 100 mg/kg, route intravenous; settings: in vivo
# Outline: (§2)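 Male Kunming mice (20 2 g) were fasted 12 h with water available. An aqueous solution was dosed po (150 mg/kg) or iv (100 mg/kg), n = 5 per route. Blood was drawn from the orbital veins at set times to measure DMAMCL and released MCL. Parameters come from a noncompartmental model and are given as mean with SD.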
# [6] = AUC (0 to infinity) in mouse at 100 mg/kg, iv; assay type: ADME, organism-based; parameters: time infinity, dose 100 mg/kg, route intravenous; settings: plasma
# Outline: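 Male Kunming mice (20 2 g), fasted 12 h before dosing with water available, given DMAMCL as an aqueous solution iv (n = 5). Blood was drawn from the orbital veins at set times. DMAMCL and MCL in plasma were measured, and parameters were derived by a noncompartmental model.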
# [7] = tested on: Mus musculus; assay: Volume of distribution in mouse at 150 mg/kg, po; assay type: ADME, organism-based; parameters: dose 150 mg/kg, route oral; settings: in vivo; outline: as §2
# [8] = Total clearance in mouse at 150 mg/kg, po; assay type: ADME, organism-based; parameters: dose 150 mg/kg, route oral; settings: in vivo
# Outline: (§3)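 Male Kunming mice (20 2 g), fasted 12 h before dosing with water available, given DMAMCL as an aqueous solution po (n = 5). Blood was drawn from the orbital veins at set times. Plasma DMAMCL and MCL were followed, and parameters came from noncompartmental analysis.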
# [9] = Mean retention time (0 to infinity) in mouse at 150 mg/kg, po; assay type: ADME, organism-based; parameters: dose 150 mg/kg, route oral; settings: in vivo; outline: as §3
# [10] = AUC (0 to t) in mouse at 150 mg/kg, po; assay type: ADME, organism-based; parameters: dose 150 mg/kg, route oral; settings: plasma; outline: as §3
# [11] = Cytotoxicity against human leukemia stem/progenitor cells assessed as viable CD34+ cells at 10 uM after 18 hrs by annexin-V labeling-based flow cytometry; assay type: functional, CD34+ cell
# [12] = Cytotoxicity against human leukemia stem/progenitor cells assessed as viable CD34+ cells at 5 uM after 18 hrs by annexin-V labeling-based flow cytometry; assay type: functional, CD34+ cell
# Outline: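 Primary leukemia cells from AML patient blood were treated for 18 h in serum-free IMDM, then stained with CD34-APC and CD38-PECy7 for 30 min. After washing in cold PBS, cells were labelled with Annexin-V–FITC/PI for 15 min at room temperature and read by flow cytometry. Viability of total and CD34⁺ cells was normalized to untreated controls (mean, SD).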
# [13] = tested on: HL-60; assay: Cytotoxicity against human HL60 cells after 18 hrs by annexin-V labeling-based flow cytometry; assay type: functional, cell-based; settings: HL-60, 18 h
# [14] = tested on: Plasma; assay: Drug metabolism in mouse plasma assessed as release of MCL; assay type: ADME, cell-free
# Outline: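 A 20 μL aliquot of prodrug solution was added to 980 μL blank mouse plasma and incubated at 37 °C. Prodrug and released parent drug concentrations were measured over time by HPLC (mean, SD, n = 4).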
# [15] = Drug degradation in HEPES buffer at pH 7.4 assessed as release of MCL up to 8 hrs; assay type: physicochemical; settings: pH 7.4, 8 h
# Outline: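 A 20 μL aliquot of prodrug solution was added to 980 μL HEPES buffer (pH 7.4, or below 5.0) and incubated at 37 °C. Samples were withdrawn over time, and prodrug and released parent were quantified by HPLC (mean, SD, n = 4).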
compound,measurement,setting,value
CC1=C2CC[C@@](C)(O)[C@@H]2[C@H]2OC(=O)[C@@H](CN(C)C)[C@@H]2CC1.Cl [DIMETHYLAMINOMICHELIOLIDE HYDROCHLORIDE],Activity,[1],Non-toxic
same,inhibition in vivo at 100 mg/kg,[2],98.6%
same,survival at 100 mg/kg,[3],33%
same,Survival,[4],63 days
same,Vd,[5],88.2 L/kg
same,AUC(0-inf),[6],44800 ng·h/mL
same,Vd,[7],47.38 L/kg
same,CL/F,[8],51.3 mL/min/kg
same,MRT inf,[9],9.85 h
same,AUC(0-t),[10],49600 ng·h/mL
same,Activity,[11],60.4%
same,Activity,[12],72.9%
same,IC50,[13],17.2 µM
same,Drug metabolism,[14],Active
same,Drug degradation,[15],Active
